By Ki is commonly meant a measure of affinity in units of concentration, obtained from inhibition or displacement.

Each structure is given as a SMILES string. Where “and” joins values, the source holds several entries; their conditions need not be identical. Equal values may be shown once.

This assay concerns the target T1, Alpha-1D adrenergic receptor (Homo sapiens, UniProt P25100).
T1 sequence (P25100 whole entry): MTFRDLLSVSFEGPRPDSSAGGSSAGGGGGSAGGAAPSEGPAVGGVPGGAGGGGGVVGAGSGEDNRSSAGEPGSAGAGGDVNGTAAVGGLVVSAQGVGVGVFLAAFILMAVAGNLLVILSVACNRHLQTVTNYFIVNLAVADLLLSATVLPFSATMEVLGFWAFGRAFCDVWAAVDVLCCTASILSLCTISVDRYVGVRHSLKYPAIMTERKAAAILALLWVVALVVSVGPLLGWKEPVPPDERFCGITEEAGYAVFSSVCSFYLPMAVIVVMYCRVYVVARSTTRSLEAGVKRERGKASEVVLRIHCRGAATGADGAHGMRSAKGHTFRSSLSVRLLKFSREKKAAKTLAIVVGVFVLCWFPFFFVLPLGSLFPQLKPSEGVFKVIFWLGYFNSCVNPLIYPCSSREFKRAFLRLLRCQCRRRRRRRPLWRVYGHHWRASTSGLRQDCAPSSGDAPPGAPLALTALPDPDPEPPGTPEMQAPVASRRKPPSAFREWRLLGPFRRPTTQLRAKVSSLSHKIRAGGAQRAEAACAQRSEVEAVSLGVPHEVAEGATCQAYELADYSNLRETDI
As to the kind of experiment: Binding affinity determined by displacement of [3H]prazosin from alpha-1D adrenergic receptor. In a few lines: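 Radioligand displacement binding with [3H]prazosin at the alpha-1d adrenoceptor. Incubation ran 30 min, with 4 h used for one earlier reference compound. Results were expressed as pKi.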
(Displacement assays read how much labelled ligand stays bound in the presence of the test substance.)

As to `CC1=NC(C)=C(C(=O)NCCCN2CCC(c3ccccc3)(c3ccccc3)CC2)C(c2ccc([N+](=O)[O-])cc2)C1C(N)=O` (stereo unspecified) [2,6-Dimethyl-4-(4-nitro-phenyl)-1,4-dihydro-pyridine-3,5-dicarboxylic acid 3-amide 5-{[3-(4,4-diphenyl-piperidin-1-yl)-propyl]-amide}], the Ki was 224 nM and 223 nM.

Source of the values: BindingDB's records for doi:10.1021/jm980077m (New York University Medical Center, 1998).
